Measurements published in ChEMBL document CHEMBL3596157, “Heteroaromatic analogs of the resveratrol analog DMU-212 as potent anti-cancer agents” (2015).

How the values were obtained:
Type in all cases: functional
[1] = Growth inhibition of human MOLT4 cells after 48 hrs by SRB assay; conditions: MOLT-4, 48 h
Procedure, shortened: (§1)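 NCI-60 panel screen. Cells exposed for 48 h to five concentrations (10−4, 10−5, 10−6, 10−7 and 10−8 M). Sulforhodamine B optical density is read just before compound addition (time zero) and after 48 h, for both treated and vehicle-control wells. Percent growth is calculated against control. GI50 is the concentration giving a 50% reduction in net cell growth relative to cell numbers on day 0.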

[2] = Growth inhibition of human HCC2998 cells after 48 hrs by SRB assay; conditions: HCC 2998, 48 h; procedure, shortened: as §1
786-0 = experiment: Growth inhibition of human 786-0 cells after 48 hrs by SRB assay; conditions: 786-0, 48 h; procedure, shortened: as §1
DU-145 = experiment: Growth inhibition of human DU145 cells after 48 hrs by SRB assay; conditions: DU-145, 48 h; procedure, shortened: as §1
ACHN = experiment: Growth inhibition of human ACHN cells after 48 hrs by SRB assay; procedure, shortened: as §1
HL-60(TB) = experiment: Growth inhibition of human HL-60(TB) cells after 48 hrs by SRB assay; conditions: HL-60, 48 h
Procedure, shortened: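 NCI-60 panel screen: cells were exposed to test agent at five concentrations (10−4, 10−5, 10−6, 10−7 and 10−8 M) for 48 h. Sulforhodamine B optical density was read at time zero and after exposure to compound or vehicle control, and growth percentage versus control was calculated. GI50 was taken as the concentration giving a 50% reduction in net cell growth relative to day 0 cell numbers.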

OVCAR-8 = experiment: Growth inhibition of human OVCAR8 cells after 48 hrs by SRB assay; conditions: OVCAR-8, 48 h; procedure, shortened: as §1
MCF7 = experiment: Growth inhibition of human MCF7 cells after 48 hrs by SRB assay; conditions: MCF7, 48 h; procedure, shortened: as §1
U-251 = experiment: Growth inhibition of human U251 cells after 48 hrs by SRB assay; conditions: U-251, 48 h
Procedure, shortened: (§2)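 NCI-60 panel cells; preliminary single-dose screen at 10−5 M, then five-dose testing at 10−4 to 10−8 M (tenfold steps) with 48 h exposure. SRB-stained optical density read before compound addition (time zero), after 48 h with compound, and with vehicle control. Percent growth is calculated against control. GI50 is the concentration giving 50% reduction in net growth relative to day-0 cell number.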

[3] = Growth inhibition of human LOXIMVI cells after 48 hrs by SRB assay; conditions: LOX IMVI; procedure, shortened: as §1
K562 = experiment: Growth inhibition of human K562 cells after 48 hrs by SRB assay; conditions: K562, 48 h; procedure, shortened: as §1
OVCAR-5 = experiment: Growth inhibition of human OVCAR5 cells after 48 hrs by SRB assay; conditions: OVCAR-5, 48 h; procedure, shortened: as §1
SK-MEL-5 = experiment: Growth inhibition of human SK-MEL-5 cells after 48 hrs by SRB assay; conditions: SK-MEL-5, 48 h; procedure, shortened: as §1
UACC-257 = experiment: Growth inhibition of human UACC257 cells after 48 hrs by SRB assay; conditions: UACC-257, 48 h; procedure, shortened: as §2
[4] = Growth inhibition of human NCI-ADR-RES cells after 48 hrs by SRB assay; procedure, shortened: as §1
[5] = Growth inhibition of human COLO205 cells after 48 hrs by SRB assay; conditions: COLO 205, 48 h; procedure, shortened: as §1
CAKI-1 = experiment: Growth inhibition of human Caki1 cells after 48 hrs by SRB assay; conditions: CAKI-1, 48 h; procedure, shortened: as §1
NCI-H322M = experiment: Growth inhibition of human NCI-H322M cells after 48 hrs by SRB assay; procedure, shortened: as §1
CCRF-CEM = experiment: Growth inhibition of human CCRF-CEM cells after 48 hrs by SRB assay; procedure, shortened: as §1
[6] = Growth inhibition of human HOP92 cells after 48 hrs by SRB assay; conditions: HOP-92, 48 h; procedure, shortened: as §1
[7] = Growth inhibition of human Hs578T cells after 48 hrs by SRB assay; conditions: Hs-578T; procedure, shortened: as §1
SNB-75 = experiment: Growth inhibition of human SNB75 cells after 48 hrs by SRB assay; conditions: SNB-75, 48 h; procedure, shortened: as §2
HOP-62 = experiment: Growth inhibition of human HOP62 cells after 48 hrs by SRB assay; conditions: HOP-62, 48 h; procedure, shortened: as §1
MDA-MB-231 = experiment: Growth inhibition of human MDA-MB-231/ATCC cells after 48 hrs by SRB assay; conditions: MDA-MB-231, 48 h; procedure, shortened: as §1
SK-MEL-2 = experiment: Growth inhibition of human SK-MEL-2 cells after 48 hrs by SRB assay; conditions: SK-MEL-2, 48 h; procedure, shortened: as §1
HT-29 = experiment: Growth inhibition of human HT-29 cells after 48 hrs by SRB assay; conditions: HT-29, 48 h; procedure, shortened: as §1
A549 = experiment: Growth inhibition of human A549/ATCC cells after 48 hrs by SRB assay; conditions: A549, 48 h; procedure, shortened: as §1
[8] = Growth inhibition of human BT549 cells after 48 hrs by SRB assay; conditions: BT-549, 48 h; procedure, shortened: as §1
NCI-H460 = experiment: Growth inhibition of human NCI-H460 cells after 48 hrs by SRB assay; conditions: NCI-H460, 48 h; procedure, shortened: as §1
SK-OV-3 = experiment: Growth inhibition of human SKOV3 cells after 48 hrs by SRB assay; conditions: SK-OV-3, 48 h; procedure, shortened: as §1
IGROV-1 = experiment: Growth inhibition of human IGROV1 cells after 48 hrs by SRB assay; conditions: IGROV-1, 48 h; procedure, shortened: as §1
SW-620 = experiment: Growth inhibition of human SW620 cells after 48 hrs by SRB assay; conditions: SW-620, 48 h; procedure, shortened: as §2
SF-268 = experiment: Growth inhibition of human SF268 cells after 48 hrs by SRB assay; conditions: SF-268, 48 h; procedure, shortened: as §1
MDA-MB-468 = experiment: Growth inhibition of human MDA-MB-468 cells after 48 hrs by SRB assay; conditions: MDA-MB-468, 48 h; procedure, shortened: as §1
MDA-MB-435 = experiment: Growth inhibition of human MDA-MB-435 cells after 48 hrs by SRB assay; conditions: MDA-MB-435, 48 h; procedure, shortened: as §1
HCT-15 = experiment: Growth inhibition of human HCT15 cells after 48 hrs by SRB assay; conditions: HCT-15, 48 h; procedure, shortened: as §1
[9] = Growth inhibition of human SF539 cells after 48 hrs by SRB assay; conditions: SF-539, 48 h; procedure, shortened: as §1
NCI-H522 = experiment: Growth inhibition of human NCI-H522 cells after 48 hrs by SRB assay; conditions: NCI-H522, 48 h; procedure, shortened: as §1
NCI-H226 = experiment: Growth inhibition of human NCI-H226 cells after 48 hrs by SRB assay; conditions: NCI-H226, 48 h; procedure, shortened: as §1
NCI-H23 = experiment: Growth inhibition of human NCI-H23 cells after 48 hrs by SRB assay; conditions: NCI-H23, 48 h; procedure, shortened: as §1
TK-10 = experiment: Growth inhibition of human TK10 cells after 48 hrs by SRB assay; conditions: TK-10, 48 h; procedure, shortened: as §2
SK-MEL-28 = experiment: Growth inhibition of human SK-MEL-28 cells after 48 hrs by SRB assay; conditions: SK-MEL-28, 48 h; procedure, shortened: as §1
T47D = experiment: Growth inhibition of human T47D cells after 48 hrs by SRB assay; procedure, shortened: as §2

COc1cc(/C=C/c2cc3ccccc3o2)cc(OC)c1OC
GI50 [1]: 852 nM
GI50 [2]: 334 nM
GI50 (786-0): 850 nM
GI50 (DU-145): 1860 nM
GI50 (ACHN): 863 nM
GI50 (HL-60(TB)): 356 nM
GI50 (OVCAR-8): 2050 nM
GI50 (MCF7): 373 nM
GI50 (U-251): 668 nM
GI50 [3]: 895 nM
GI50 (K562): 267 nM
GI50 (OVCAR-5): 2940 nM
GI50 (SK-MEL-5): 345 nM
GI50 (UACC-257): 16400 nM
GI50 [4]: 511 nM
GI50 [5]: 406 nM
GI50 (CAKI-1): 580 nM
GI50 (NCI-H322M): 15900 nM
GI50 (CCRF-CEM): 425 nM
GI50 [6]: 170 nM
GI50 [7]: 499 nM
GI50 (SNB-75): 475 nM
GI50 (HOP-62): 775 nM
GI50 (MDA-MB-231): 1170 nM
GI50 (SK-MEL-2): 767 nM
GI50 (HT-29): 375 nM
GI50 (A549): 615 nM
GI50 [8]: 1090 nM
GI50 (NCI-H460): 416 nM
GI50 (SK-OV-3): 656 nM
GI50 (IGROV-1): 807 nM
GI50 (SW-620): 444 nM
GI50 (SF-268): 861 nM
GI50 (MDA-MB-468): 662 nM
GI50 (MDA-MB-435): 78 nM
GI50 (HCT-15): 402 nM
GI50 [9]: 273 nM
GI50 (NCI-H522): 436 nM
GI50 (NCI-H226): 1100 nM
GI50 (NCI-H23): 3090 nM
GI50 (TK-10): 8460 nM
GI50 (SK-MEL-28): 837 nM
GI50 (T47D): 693 nM
